The results in this text go back to ChEMBL document CHEMBL2331509, “Design, synthesis, characterization and anti-inflammatory evaluation of novel pyrazole amalgamated flavones” (2013).

In assay [1] the test system is Rattus norvegicus. Kind of assay: Antiinflammatory activity in Wistar rat assessed as inhibition of carrageenan-induced paw volume at 100 mg/kg, po measured after 1 hr of carrageenan challenge (reference value: 0.94 +/- 0.05 ml). The format is functional.
Another assay deals with Mus musculus. Kind of assay: Antiinflammatory activity in mouse assessed as inhibition of acetic acid-induced vascular permeability by measuring Evan's blue dye leakage at 100 mg/kg, po administered 1 hr before acetic acid challenge measured after 30 mins. The format is functional. An outline of the steps: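 Mice, n=6 per group, were dosed orally at 100 mg/kg; the vehicle was 2% gum acacia at 10 mL/kg. After 1 h they received 0.25 mL of 0.6% v/v acetic acid i.p., then immediately 10% w/v Evans blue at 10 mL/kg i.v. by tail vein. After 30 min they were killed with ether. The viscera were irrigated with 5 mL saline; the perfusate was filtered, made up to 10 mL, and dye read at 620 nm.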

In assay [2] the test system is Rattus norvegicus. Kind of assay: Antiinflammatory activity in Wistar rat assessed as inhibition of carrageenan-induced paw volume at 100 mg/kg, po measured after 3 hrs of carrageenan challenge (reference value: 1.17 +/- 0.1 ml). The format is functional. (In general: Carrageenan injected into the paw causes an acute inflammation.)
Assay [3] has as its system Rattus norvegicus. Kind of assay: Antiinflammatory activity in Wistar rat assessed as inhibition of carrageenan-induced paw volume at 100 mg/kg, po measured after 6 hrs of carrageenan challenge (reference value: 1.69 +/- 0.08 ml). The format is functional.
Assay [4] has as its target T1, Prostaglandin G/H synthase 1 (Ovis aries) (UniProt P05979).
T1 sequence (whole entry): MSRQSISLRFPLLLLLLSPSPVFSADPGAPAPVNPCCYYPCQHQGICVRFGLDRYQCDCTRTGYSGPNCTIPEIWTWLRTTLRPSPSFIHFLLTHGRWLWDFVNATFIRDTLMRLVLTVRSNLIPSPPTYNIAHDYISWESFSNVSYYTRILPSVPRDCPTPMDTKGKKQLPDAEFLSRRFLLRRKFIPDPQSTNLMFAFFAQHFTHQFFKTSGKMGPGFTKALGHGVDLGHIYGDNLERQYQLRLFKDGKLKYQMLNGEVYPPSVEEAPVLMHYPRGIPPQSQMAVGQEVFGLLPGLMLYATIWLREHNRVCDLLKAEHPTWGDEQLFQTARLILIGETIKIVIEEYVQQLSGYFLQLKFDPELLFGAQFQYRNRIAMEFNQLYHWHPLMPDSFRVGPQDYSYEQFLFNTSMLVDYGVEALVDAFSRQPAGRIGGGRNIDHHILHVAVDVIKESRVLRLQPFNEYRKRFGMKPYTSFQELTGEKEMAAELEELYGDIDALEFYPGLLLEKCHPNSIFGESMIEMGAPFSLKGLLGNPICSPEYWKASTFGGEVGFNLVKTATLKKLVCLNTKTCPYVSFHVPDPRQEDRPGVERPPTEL
Nature of the assay: Inhibition of ovine COX1 assessed as appearance of oxidized N,N,N,N'- tetramethyl-p-phenylenediamine at 100 uM. An outline of the steps:
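Colorimetric ovine COX screening kit. The reaction held assay buffer, heme, COX-1 enzyme and test sample at 100 µM. The COX peroxidase activity was followed by the appearance of oxidized TMPD at 590 nm. Inhibition was calculated as (1 − T/C)×100, where C is the absorbance of the uninhibited well.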

As a reminder, the inhibition in vivo is the drop in the measured response relative to a control, in per cent. As to `COc1ccc2c(c1)c(CC(=O)O)c(C)n2C(=O)c1ccc(Cl)cc1` [INDOMETHACIN], the Activity in the assay on Rattus norvegicus [1] came out at 0.86 mL; in the assay on Rattus norvegicus [2], 0.95 mL; in the assay with Rattus norvegicus [3], 0.78 mL. Also, in the assay with Mus musculus, the inhibition in vivo at 100 mg/kg stood at 70.4%.

For orientation: inhibition means the drop in the measured response relative to a control, in per cent. Take `COc1cc(OC)c2c(=O)cc(-c3c(Cl)cccc3Cl)oc2c1-c1ccnn1C`: the Activity amounted to 0.79 mL in the assay on Rattus norvegicus [1], 1.46 mL in the assay on Rattus norvegicus [2] and 1.01 mL in the assay with Rattus norvegicus [3]. In the assay on Mus musculus, the inhibition in vivo at 100 mg/kg stood at 57.8%. Further, the inhibition in assay [4] amounted to 48.9%.

As for `COc1cc(OC)c2c(=O)cc(-c3ccc(Br)cc3)oc2c1-c1ccnn1C`, the Activity in the assay with Rattus norvegicus [1] amounted to 0.81 mL; in the assay on Rattus norvegicus [2] it was 0.99 mL; in the assay with Rattus norvegicus [3], 1.11 mL. In addition, the inhibition in vivo at 100 mg/kg in the assay on Mus musculus was found to be 35.1%. Further, in assay [4], the inhibition amounted to 54.1%.

Take `COc1cc(OC)c(-c2cc(=O)c3c(OC)cc(OC)c(-c4ccnn4C)c3o2)c(OC)c1`: the results for the Activity with Rattus norvegicus [1], in the assay on Rattus norvegicus [2] and in the assay with Rattus norvegicus [3] were 0.83 mL, 0.95 mL and 0.97 mL, respectively. In addition, the inhibition in vivo at 100 mg/kg in the assay on Mus musculus is 72.3%. The inhibition in assay [4] came to 45.7%.

For `COc1cc(OC)c2c(=O)cc(-c3ccco3)oc2c1-c1ccnn1C`, the Activity in the assay on Rattus norvegicus [1] was 0.87 mL; with Rattus norvegicus [2], 0.94 mL; with Rattus norvegicus [3] it was 0.88 mL. Also, in the assay on Mus musculus, the inhibition in vivo at 100 mg/kg is 60.5%. For the same compound, in assay [4], the inhibition came out at 20.4%.

On to `COc1cc(OC)c2c(=O)cc(-c3cccc([N+](=O)[O-])c3)oc2c1-c1ccnn1C`, for which the Activity is 1.04 mL in the assay on Rattus norvegicus [1], 1 mL in the assay on Rattus norvegicus [2] and 1.02 mL in the assay on Rattus norvegicus [3]. In addition, the inhibition in vivo at 100 mg/kg in the assay on Mus musculus was found to be 33.3%. Besides, the inhibition in assay [4] came to 47.4%.

Regarding `COc1cc(OC)c2c(=O)cc(-c3ccc(F)c(F)c3)oc2c1-c1ccnn1C`, the Activity in the assay with Rattus norvegicus [1] came out at 0.79 mL; in the assay with Rattus norvegicus [2], 0.99 mL; in the assay with Rattus norvegicus [3], 1.2 mL. In addition, the inhibition in assay [4] was 52.8%.

As to `COc1cc(OC)c2c(=O)cc(-c3ccc4c(c3)OCO4)oc2c1-c1ccnn1C`, the Activity in the assay on Rattus norvegicus [1] turned out to be 0.86 mL; in the assay on Rattus norvegicus [2], 0.92 mL; in the assay on Rattus norvegicus [3] it was 1.07 mL. Further, in the assay with Mus musculus, the inhibition in vivo at 100 mg/kg is 25.3%. In addition, the inhibition in assay [4] stood at 51.6%.

As for `COc1cc(OC)c2c(=O)cc(-c3ccc(F)cc3)oc2c1-c1ccnn1C`, the figures for the Activity in the assay with Rattus norvegicus [1], in the assay with Rattus norvegicus [2] and with Rattus norvegicus [3] were 0.76 mL, 1.05 mL and 1.17 mL, respectively. In addition, the inhibition in vivo at 100 mg/kg in the assay with Mus musculus came to 51.9%. For the same compound, the inhibition in assay [4] is 54.1%.

On to `COc1cc(OC)c2c(=O)cc(-c3ccccc3)oc2c1-c1ccnn1C`, for which the Activity was 0.77 mL with Rattus norvegicus [1], 0.91 mL in the assay with Rattus norvegicus [2] and 1.22 mL in the assay on Rattus norvegicus [3]. Further, in assay [4], the inhibition came to 54.1%.

With `COc1cc(OC)c2c(=O)cc(-c3ccc(Cl)cc3Cl)oc2c1-c1ccnn1C`, the Activity is 0.89 mL with Rattus norvegicus [1], 1.11 mL with Rattus norvegicus [2] and 1.32 mL in the assay with Rattus norvegicus [3]. In assay [4], the inhibition came to 46.1%.

In the case of `COc1cc(OC)c2c(=O)cc(-c3cccs3)oc2c1-c1ccnn1C`, the Activity was 0.91 mL in the assay on Rattus norvegicus [1], 1.18 mL in the assay with Rattus norvegicus [2] and 1.55 mL in the assay with Rattus norvegicus [3]. Moreover, in assay [4], the inhibition stood at 60%.

With `COc1cc(OC)c2c(=O)cc(-c3c(F)cccc3F)oc2c1-c1ccnn1C`, the Activity was found to be 0.88 mL in the assay on Rattus norvegicus [1], 1.24 mL with Rattus norvegicus [2] and 1.44 mL in the assay with Rattus norvegicus [3]. Besides, the inhibition in assay [4] turned out to be 52.2%.

For `COc1cc(OC)c2c(=O)cc(-c3ccc(F)cc3F)oc2c1-c1ccnn1C`, the figures for the Activity with Rattus norvegicus [1], in the assay on Rattus norvegicus [2] and with Rattus norvegicus [3] were 0.78 mL, 1.01 mL and 1.44 mL, respectively. The inhibition in assay [4] was determined as 51.6%.

`COc1ccc(-c2cc(=O)c3c(OC)cc(OC)c(-c4ccnn4C)c3o2)cc1OC`: the Activity in the assay on Rattus norvegicus [1] worked out at 0.79 mL; in the assay on Rattus norvegicus [2] it was 0.96 mL; in the assay on Rattus norvegicus [3], 0.99 mL. The inhibition in vivo at 100 mg/kg in the assay with Mus musculus came out at 68.2%. In addition, the inhibition in assay [4] is 48.4%.
